Results of several laboratories.
Lines come from different studies, so protocols differ.
Organism: Severe acute respiratory syndrome coronavirus 2
Action: inhibitor

SMILES	observed	cells	time	notes	IC50 [nM]
CCC(CC)COC(=O)[C@H](C)N[P@](=O)(OC[C@H]1O[C@@](C#N)(c2ccc3c(N)ncnn23)[C@H](O)[C@@H]1O)Oc1ccccc1	viral replication	A549-hACE2-TMPRSS2	24 h		100
O=c1[nH]c2ccccc2n1C1CCN(CCCC(c2ccc(F)cc2)c2ccc(F)cc2)CC1	viral replication	Calu-3		replicon	4910
Cc1ccccc1-n1nnnc1Sc1ccc(C(=O)c2ccccc2)cc1[N+](=O)[O-]	viral replication	A549-hACE2-TMPRSS2	24 h		25300
COc1ncc(-c2cn([C@@H]3O[C@](F)(COC(=O)C(C)C)[C@@H](OC(=O)C(C)C)[C@H]3OC(=O)C(C)C)cn2)c(N)n1	viral replication	A549-ACE2	24 h		41900
CCOc1nc2cccc(C(=O)O)c2n1Cc1ccc(-c2ccccc2-c2nnn[nH]2)cc1	viral replication	Caco-2		replicon	714
O=C(Nc1ccc([N+](=O)[O-])cc1Cl)c1cc(Cl)ccc1O	viral entry	HeLa-ACE2		pseudovirus	1350
COc1nc(N)ncc1-c1cn([C@@H]2O[C@](F)(CO)[C@@H](O)[C@H]2O)cn1	viral replication	A549-ACE2	24 h		> 100000
Cc1cn2nc([C@@H]3CCCCN3C(=O)c3cc(Cl)ccc3NS(C)(=O)=O)cc2nc1N1CC[C@H](N)C1	viral entry	HeLa-ACE2		pseudovirus	320
Cc1ccc(NC(=O)C2(c3ccc4c(c3)OC(F)(F)O4)CC2)nc1-c1cccc(C(=O)O)c1	viral replication	Caco-2		replicon	964
CC(C)C(=O)OC[C@@]1(F)O[C@@H](n2cnc(-c3c[nH]c(=O)[nH]c3=O)c2)[C@H](OC(=O)C(C)C)[C@@H]1OC(=O)C(C)C	viral replication	A549-ACE2	24 h		49800
